Values after ≈ are worked out from the molar mass of the structure shown.
Key:
Helicobacter pylori [1] = assay: Antibacterial activity against metronidazole-sensitive Helicobacter pylori assessed as inhibition zone diameter at 32 ug/disk after 3-5 days by paper disk diffusion assay; type: functional
Outline: (§1)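 Filter-paper disk diffusion (6 mm disks), with the compound applied in 40 µL methanol and dried. Disks placed on Mueller–Hinton agar with 7% defibrinated horse blood, inoculated with 48 h H. pylori clinical-isolate suspension at 2 McFarland (10^7-10^8 CFU/mL). Incubated 3–5 days at 37 °C microaerophilically (5% O2, 15% CO2, 80% N2). Mean inhibition-zone diameter (mm) from triplicates.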

Candida albicans = assay: Antifungal activity against Candida albicans PTCC 5027 after 72 hrs by agar dilution method; type: functional
Escherichia coli = assay: Antibacterial activity against Escherichia coli ATCC 8739 after 18 hrs by serial dilution method; type: functional; conditions: ATCC 8739, 18 h
Outline: (§2)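 Agar dilution MIC. Compound stock diluted with water, then serially doubled in melted Mueller–Hinton agar to 64, 32, 16 and 8 µg/mL. Plates inoculated with 1-5 × 10^4 CFU and incubated 18 h at 37 °C. MIC is the lowest concentration giving no visible growth.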

Helicobacter pylori [2] = assay: Antibacterial activity against metronidazole-sensitive Helicobacter pylori assessed as inhibition zone diameter at 8 ug/disk after 3-5 days by paper disk diffusion assay; type: functional; outline: as §1
Saccharomyces cerevisiae = assay: Antifungal activity against Saccharomyces cerevisiae PTCC 5177 after 72 hrs by agar dilution method; type: functional
Nannizzia gypsea = assay: Antifungal activity against Microsporum gypseum PTCC 5070 after […] by agar dilution method; type: functional
Outline: (§3)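 Agar dilution on Sabouraud dextrose agar. Compound stocks in DMSO. Inocula about 10^5 CFU/mL from log-phase broth cultures. Plates run in triplicate at 30 °C: about 24–48 h for yeasts, about 72 h for moulds, about 168 h for dermatophytes. MIC is the lowest concentration with no visible growth on the plate.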

Staphylococcus aureus = assay: Antibacterial activity against Staphylococcus aureus ATCC 6538P after 18 hrs by serial dilution method; type: functional; outline: as §2
[3] = test system: Staphylococcus epidermidis; assay: Antibacterial activity against Staphylococcus epidermidis ATCC 12228 after 18 hrs by serial dilution method; type: functional; conditions: ATCC 12228, 18 h; outline: as §2
Aspergillus niger = assay: Antifungal activity against Aspergillus niger PTCC 5012 after 72 hrs by agar dilution method; type: functional; outline: as §3
Helicobacter pylori [4] = assay: Antibacterial activity against metronidazole-sensitive Helicobacter pylori assessed as inhibition zone diameter at 16 ug/disk after 3-5 days by paper disk diffusion assay; type: functional
Outline: (§4)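 Filter paper disks (6 mm) loaded with compound in 40 μL methanol, dried, placed on Mueller–Hinton agar with 7% defibrinated horse blood pre-inoculated with H. pylori suspension (2 McFarland, 10⁷-10⁸ CFU/mL; 48 h cultures checked for coccoid forms); incubated microaerophilically (5% O2, 15% CO2, 80% N2) at 37 °C for 3–5 days; mean inhibition zone diameter (mm) of triplicates.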

Klebsiella pneumoniae = assay: Antibacterial activity against Klebsiella pneumoniae ATCC 10031 after 18 hrs by serial dilution method; type: functional; conditions: ATCC 10031, 18 h; outline: as §2
Helicobacter pylori [5] = assay: Antibacterial activity against Helicobacter pylori isolate assessed as inhibition zone diameter at 0.5 ug/disk after 3-5 days by paper disk diffusion assay; type: functional; outline: as §1
Helicobacter pylori [6] = assay: Antibacterial activity against metronidazole-resistant Helicobacter pylori assessed as inhibition zone diameter at 32 ug/disk after 3-5 days by paper disk diffusion assay; type: functional; outline: as §4
[7] = Cytotoxicity against mouse NIH/3T3 cells after 72 hrs by MTT assay; type: cell-based; conditions: NIH3T3, 72 h
Outline: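 NIH/3T3 mouse fibroblasts in exponential phase trypsinized and seeded at 5×10^4 cells/mL, then given serially diluted compound in triplicate and incubated 72 h. MTT (5 mg/mL solution) added for 1 h, formazan dissolved in DMSO, absorbance read at 492 nm. IC50 calculated from dose-response curves versus untreated controls, as mean ± SD of triplicates.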

Helicobacter pylori [8] = assay: Antibacterial activity against Helicobacter pylori isolate assessed as inhibition zone diameter at 32 ug/disk after 3-5 days by paper disk diffusion assay; type: functional; outline: as §1
Helicobacter pylori [9] = assay: Antibacterial activity against Helicobacter pylori isolate assessed as inhibition zone diameter at 2 ug/disk after 3-5 days by paper disk diffusion assay; type: functional; outline: as §1
Helicobacter pylori [10] = assay: Antibacterial activity against Helicobacter pylori isolate assessed as inhibition zone diameter at 16 ug/disk after 3-5 days by paper disk diffusion assay; type: functional; outline: as §1
Helicobacter pylori [11] = assay: Antibacterial activity against Helicobacter pylori isolate assessed as inhibition zone diameter at 1 ug/disk after 3-5 days by paper disk diffusion assay; type: functional; outline: as §1
Helicobacter pylori [12] = assay: Antibacterial activity against metronidazole-resistant Helicobacter pylori assessed as inhibition zone diameter at 16 ug/disk after 3-5 days by paper disk diffusion assay; type: functional; outline: as §4
Helicobacter pylori [13] = assay: Antibacterial activity against Helicobacter pylori isolate assessed as inhibition zone diameter at 4 ug/disk after 3-5 days by paper disk diffusion assay; type: functional; outline: as §1
Helicobacter pylori [14] = assay: Antibacterial activity against metronidazole-resistant Helicobacter pylori assessed as inhibition zone diameter at 8 ug/disk after 3-5 days by paper disk diffusion assay; type: functional; outline: as §4
Helicobacter pylori [15] = assay: Antibacterial activity against Helicobacter pylori isolate assessed as inhibition zone diameter at 8 ug/disk after 3-5 days by paper disk diffusion assay; type: functional; outline: as §1

Structure (SMILES) | Activity (Helicobacter pylori [1]) | MIC (Candida albicans) | MIC (Escherichia coli) | Activity (Helicobacter pylori [2]) | MIC (Saccharomyces cerevisiae) | MIC (Nannizzia gypsea) | MIC (Staphylococcus aureus) | MIC [3] | MIC (Aspergillus niger) | Activity (Helicobacter pylori [4]) | MIC (Klebsiella pneumoniae) | Activity (Helicobacter pylori [5]) | Activity (Helicobacter pylori [6]) | IC50 [7] | Activity (Helicobacter pylori [8]) | Activity (Helicobacter pylori [9]) | Activity (Helicobacter pylori [10]) | Activity (Helicobacter pylori [11]) | Activity (Helicobacter pylori [13]) | Activity (Helicobacter pylori [15]) | other results
CCSCCSc1nnc(-c2ccccc2[N+](=O)[O-])s1 | 6 mm | > 32 µg/mL | > 32 µg/mL | 6 mm | > 32 µg/mL | > 32 µg/mL | > 32 µg/mL | 32 µg/mL (≈ 97.7 µM) | > 32 µg/mL | 6 mm | > 32 µg/mL | – | – | – | – | – | – | – | – | – | –
CCS(=O)(=O)CCSc1nnc(-c2ccc([N+](=O)[O-])o2)s1 | 46 mm | > 32 µg/mL | > 32 µg/mL | 37 mm | > 32 µg/mL | > 32 µg/mL | > 32 µg/mL | 32 µg/mL (≈ 91.6 µM) | > 32 µg/mL | 43 mm | > 32 µg/mL | 6.6 mm | 41 mm | 4.2 µg/mL (≈ 12 µM) | 36.5 mm | 18.3 mm | 33.1 mm | 12.6 mm | 23.5 mm | 29.1 mm | Activity (Helicobacter pylori [12]): 34 mm; Activity (Helicobacter pylori [14]): 29 mm
CCSCCSc1nnc(-c2cccc([N+](=O)[O-])c2)s1 | 9 mm | > 32 µg/mL | > 32 µg/mL | 6 mm | > 32 µg/mL | > 32 µg/mL | > 32 µg/mL | 32 µg/mL (≈ 97.7 µM) | > 32 µg/mL | 6 mm | > 32 µg/mL | – | – | – | – | – | – | – | – | – | –
CCS(=O)(=O)CCSc1nnc(-c2ncc([N+](=O)[O-])n2C)s1 | 47 mm | > 32 µg/mL | > 32 µg/mL | 35 mm | > 32 µg/mL | > 32 µg/mL | > 32 µg/mL | 32 µg/mL (≈ 88 µM) | > 32 µg/mL | 40 mm | > 32 µg/mL | 8.5 mm | – | 100 µg/mL (≈ 275 µM) | 40.7 mm | 16.5 mm | 35.8 mm | 11.9 mm | 23.4 mm | 29.7 mm | Activity (Helicobacter pylori [14]): 36 mm
CCS(=O)(=O)CCSc1nnc(-c2cccc([N+](=O)[O-])c2)s1 | 26 mm | > 32 µg/mL | > 32 µg/mL | 6 mm | > 32 µg/mL | > 32 µg/mL | > 32 µg/mL | 32 µg/mL (≈ 89 µM) | > 32 µg/mL | 6 mm | > 32 µg/mL | – | 25 mm | – | – | – | – | – | – | – | –
CCSCCSc1nnc(-c2ccc([N+](=O)[O-])o2)s1 | 42 mm | > 32 µg/mL | > 32 µg/mL | 22 mm | > 32 µg/mL | > 32 µg/mL | > 32 µg/mL | 32 µg/mL (≈ 101 µM) | > 32 µg/mL | 31 mm | > 32 µg/mL | 6 mm | 28 mm | 5 µg/mL (≈ 15.8 µM) | 34.9 mm | 16.4 mm | 30.7 mm | 11.1 mm | 21.5 mm | 28.3 mm | Activity (Helicobacter pylori [12]): 21 mm; Activity (Helicobacter pylori [14]): 16 mm
CCSCCSc1nnc(-c2ncc([N+](=O)[O-])n2C)s1 | 48 mm | > 32 µg/mL | > 32 µg/mL | 32 mm | > 32 µg/mL | > 32 µg/mL | > 32 µg/mL | 32 µg/mL (≈ 96.5 µM) | > 32 µg/mL | 37 mm | > 32 µg/mL | 12.2 mm | 59 mm | 61.5 µg/mL (≈ 186 µM) | 42.6 mm | 19.5 mm | 36.5 mm | 15 mm | 25.4 mm | 31.7 mm | Activity (Helicobacter pylori [12]): 47 mm; Activity (Helicobacter pylori [14]): 35 mm
CCSCCSc1nnc(-c2ccc([N+](=O)[O-])cc2)s1 | 20 mm | > 32 µg/mL | > 32 µg/mL | 6 mm | > 32 µg/mL | > 32 µg/mL | > 32 µg/mL | 32 µg/mL (≈ 97.7 µM) | > 32 µg/mL | 16 mm | > 32 µg/mL | – | – | – | – | – | – | – | – | – | –
CC1(C)S[C@@H]2[C@H](NC(=O)[C@H](N)c3ccc(O)cc3)C(=O)N2[C@H]1C(=O)O [AMOXICILLIN] | – | – | – | – | – | – | – | – | – | – | – | – | – | – | – | – | – | 24.5 mm | – | – | –
CCS(=O)(=O)CCSc1nnc(-c2ccccc2[N+](=O)[O-])s1 | 15 mm | > 32 µg/mL | > 32 µg/mL | 6 mm | > 32 µg/mL | > 32 µg/mL | > 32 µg/mL | 32 µg/mL (≈ 89 µM) | > 32 µg/mL | 9 mm | > 32 µg/mL | – | 13 mm | – | – | – | – | – | – | – | –
CCS(=O)(=O)CCSc1nnc(-c2ccc([N+](=O)[O-])s2)s1 | >50 mm | > 32 µg/mL | > 32 µg/mL | >50 mm | > 32 µg/mL | > 32 µg/mL | > 32 µg/mL | 32 µg/mL (≈ 87.6 µM) | > 32 µg/mL | >50 mm | > 32 µg/mL | 18.2 mm | – | 11.6 µg/mL (≈ 31.7 µM) | 47.6 mm | 31.9 mm | 46.7 mm | 24.9 mm | 37.5 mm | 44.2 mm | –
CCS(=O)(=O)CCSc1nnc(-c2ccc([N+](=O)[O-])cc2)s1 | 30 mm | > 32 µg/mL | > 32 µg/mL | 19 mm | > 32 µg/mL | > 32 µg/mL | > 32 µg/mL | 32 µg/mL (≈ 89 µM) | > 32 µg/mL | 24 mm | > 32 µg/mL | – | 27 mm | – | – | – | – | – | – | – | –
Cc1ncc([N+](=O)[O-])n1CCO [METRONIDAZOLE] | 27 mm | – | – | 18 mm | – | – | – | – | – | 23 mm | – | 6 mm | 14 mm | – | 20.7 mm | 7.5 mm | 18.4 mm | 6 mm | 8.75 mm | 16.3 mm | Activity (Helicobacter pylori [12]): 12 mm; Activity (Helicobacter pylori [14]): 11 mm
CCSCCSc1nnc(-c2ccc([N+](=O)[O-])s2)s1 | 50 mm | > 32 µg/mL | > 32 µg/mL | 50 mm | > 32 µg/mL | > 32 µg/mL | > 32 µg/mL | 32 µg/mL (≈ 96 µM) | > 32 µg/mL | 50 mm | > 32 µg/mL | 16.8 mm | – | 4.5 µg/mL (≈ 13.5 µM) | 47.2 mm | 28.9 mm | 47 mm | 22.9 mm | 37.1 mm | 44.4 mm | –
